≈ marks a conversion by molar mass, not a printed value.
Tests used:
Assay type in all cases: functional
[1] = tested on: Bacillus subtilis; assay: Antimicrobial activity against Bacillus subtilis at 100 ug/ml by agar plate diffusion technique; details: read-out: IZ
Method in brief: (§1)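 Agar plate diffusion against E. coli, P. aeruginosa, S. aureus and B. subtilis, with compounds at 25, 50 and 100 µg/mL. Streptomycin as standard.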

[2] = tested on: Candida albicans; assay: Antimicrobial activity against Candida albicans at 50 ug/ml by paper disc method; details: read-out: IZ
Method in brief: (§2)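 Paper disc method against A. niger and C. albicans, with compounds at 25, 50 and 100 µg/mL. Amphotericin-B as standard.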

[3] = tested on: Aspergillus niger; assay: Antimicrobial activity against Aspergillus niger at 100 ug/ml by paper disc method; details: read-out: IZ; method in brief: as §2
[4] = Antioxidant activity assessed as nitric oxide radical scavenging activity after 150 mins
Method in brief: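 10 mM sodium nitroprusside (4 mL), PBS pH 7.4 (1 mL) and sample or ascorbic acid in DMSO (1 mL, 12.5–100 µg/mL), incubated 150 min at 25 °C. Nitrite detected with sulphanilic acid (5 min) then naphthylethylenediamine (30 min, diffused light). Read at […]. Triplicate. % inhibition = [1 − (Vt/Vc)] × 100. IC50 derived from it.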

[5] = Antiinflammatory activity assessed as inhibition of albumin denaturation at 100 ug/ml by UV-visible spectrophotometry
Method in brief: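 Compounds dissolved in minimal DMF, diluted in PBS pH 7.4 (final DMF <2.5%). 1 mL test solution (100 µg/mL) plus 1 mL 1% albumin in PBS, 15 min at 27 ± 1 °C, then heated 10 min at 60 ± 1 °C. After cooling, turbidity read at 660 nm. % inhibition = [(Vt/Vc) − 1] × 100 against a no-drug control. Triplicate, averaged. Diclofenac standard.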

[6] = Antioxidant activity assessed as potassium ferricyanide ion reducing power after 20 mins
Method in brief: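 Oyaizu method. Samples or ascorbic acid in DMF (12.5–100 µg/mL) mixed with 0.2 M phosphate buffer pH 6.6 and 1% potassium ferricyanide, 20 min at 50 °C. 10% TCA added, centrifuged. Supernatant mixed with water and 0.1% FeCl3, read at 700 nm. % = [(Vt/Vc) − 1] × 100. IC50 derived.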

[7] = tested on: Escherichia coli; assay: Antimicrobial activity against Escherichia coli at 100 ug/ml by agar plate diffusion technique; details: read-out: IZ; method in brief: as §1
[8] = tested on: Escherichia coli; assay: Antimicrobial activity against Escherichia coli at 25 ug/ml by agar plate diffusion technique; details: read-out: IZ; method in brief: as §1
[9] = tested on: Pseudomonas aeruginosa; assay: Antimicrobial activity against Pseudomonas aeruginosa at 25 ug/ml by agar plate diffusion technique; details: read-out: IZ; method in brief: as §1
[10] = tested on: Metaphire posthuma; assay: Anthelmintic activity against Pheretima posthuma assessed as time taken for complete parasite paralysis at 0.5% w/v
Method in brief: (§3)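 Earthworms (Pheretima posthuma) exposed to test solutions at 0.1, 0.2 and 0.5% w/v; time in minutes to complete paralysis (worms motionless) recorded. Albendazole as standard. Mean of three determinations ± S.D.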

[11] = tested on: Pseudomonas aeruginosa; assay: Antimicrobial activity against Pseudomonas aeruginosa at 100 ug/ml by agar plate diffusion technique; details: read-out: IZ; method in brief: as §1
[12] = tested on: Metaphire posthuma; assay: Anthelmintic activity against Pheretima posthuma assessed as time taken for parasite death at 0.2% w/v
Method in brief: (§4)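 Earthworms (Pheretima posthuma, spelled Perituma posthuma in text) exposed to test compounds at 0.1, 0.2 and 0.5% w/v. Albendazole served as standard, with an untreated control. Paralysis was recorded as the time until worms became motionless, then time to death was recorded, in minutes. Each value is the mean of three determinations with S.D.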

[13] = tested on: Bacillus subtilis; assay: Antimicrobial activity against Bacillus subtilis at 50 ug/ml by agar plate diffusion technique; details: read-out: IZ; method in brief: as §1
[14] = tested on: Aspergillus niger; assay: Antimicrobial activity against Aspergillus niger at 25 ug/ml by paper disc method; details: read-out: IZ; method in brief: as §2
[15] = Antioxidant activity assessed as inhibition of lipid peroxidation using egg lecithin liposomes incubated for 1 hr
Method in brief: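 Egg lecithin (3 mg/mL, phosphate buffer pH 7.4) sonicated 10 min to form liposomes. Sample or ascorbic acid (12.5–100 µg/mL) added. Peroxidation induced with FeCl3 and L-ascorbic acid, 1 h at 37 °C. Stopped with HCl/TCA/TBA/BHA, boiled 15 min, centrifuged, supernatant read at 532 nm. Triplicate. % inhibition vs control. IC50 derived.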

[16] = tested on: Candida albicans; assay: Antimicrobial activity against Candida albicans at 25 ug/ml by paper disc method; details: read-out: IZ; method in brief: as §2
[17] = tested on: Staphylococcus aureus; assay: Antimicrobial activity against Staphylococcus aureus at 25 ug/ml by agar plate diffusion technique; details: read-out: IZ; method in brief: as §1
[18] = tested on: Metaphire posthuma; assay: Anthelmintic activity against Pheretima posthuma assessed as time taken for parasite death at 0.1% w/v; method in brief: as §4
[19] = Antioxidant activity assessed as hydrogen peroxide scavenging activity after 10 mins
Method in brief: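 H2O2 (20 mM) in PBS pH 7.4. 1 mL of sample or ascorbic acid in methanol (12.5–100 µg/mL) added to 2 mL H2O2 solution. A230 read after 10 min. % inhibition = [1 − (Vt/Vc)] × 100. Triplicate, averaged. IC50 derived from % inhibition across concentrations.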

[20] = tested on: Bacillus subtilis; assay: Antimicrobial activity against Bacillus subtilis at 25 ug/ml by agar plate diffusion technique; details: read-out: IZ; method in brief: as §1
[21] = tested on: Metaphire posthuma; assay: Anthelmintic activity against Pheretima posthuma assessed as time taken for parasite death at 0.5% w/v; method in brief: as §4
[22] = tested on: Pseudomonas aeruginosa; assay: Antimicrobial activity against Pseudomonas aeruginosa at 50 ug/ml by agar plate diffusion technique; details: read-out: IZ; method in brief: as §1
[23] = tested on: Metaphire posthuma; assay: Anthelmintic activity against Pheretima posthuma assessed as time taken for complete parasite paralysis at 0.1% w/v; method in brief: as §3
[24] = tested on: Candida albicans; assay: Antimicrobial activity against Candida albicans at 100 ug/ml by paper disc method; details: read-out: IZ; method in brief: as §2
[25] = tested on: Metaphire posthuma; assay: Anthelmintic activity against Pheretima posthuma assessed as time taken for complete parasite paralysis at 0.2% w/v; method in brief: as §3
[26] = tested on: Escherichia coli; assay: Antimicrobial activity against Escherichia coli at 50 ug/ml by agar plate diffusion technique; details: read-out: IZ; method in brief: as §1
[27] = tested on: Staphylococcus aureus; assay: Antimicrobial activity against Staphylococcus aureus at 50 ug/ml by agar plate diffusion technique; details: read-out: IZ; method in brief: as §1
[28] = tested on: Aspergillus niger; assay: Antimicrobial activity against Aspergillus niger at 50 ug/ml by paper disc method; details: read-out: IZ; method in brief: as §2
[29] = tested on: Staphylococcus aureus; assay: Antimicrobial activity against Staphylococcus aureus at 100 ug/ml by agar plate diffusion technique; details: read-out: IZ; method in brief: as §1

| SMILES | zone of inhibition at 100 µg/mL [1] | zone of inhibition at 50 µg/mL [2] | zone of inhibition at 100 µg/mL [3] | IC50 [4] | inhibition [5] | IC50 [6] | zone of inhibition at 100 µg/mL [7] | zone of inhibition at 25 µg/mL [8] | zone of inhibition at 25 µg/mL [9] | Time [10] | zone of inhibition at 100 µg/mL [11] | Time [12] | zone of inhibition at 50 µg/mL [13] | zone of inhibition at 25 µg/mL [14] | IC50 [15] | zone of inhibition at 25 µg/mL [16] | zone of inhibition at 25 µg/mL [17] | Time [18] | IC50 [19] | zone of inhibition at 25 µg/mL [20] | other results |
| --- | --- | --- | --- | --- | --- | --- | --- | --- | --- | --- | --- | --- | --- | --- | --- | --- | --- | --- | --- | --- | --- |
| Cn1c(NN)nc(-c2ccc(Cl)cc2)c(C#N)c1=O | 24.1 mm | 15.7 mm | 21.4 mm | 59 mg/L (≈ 214 µM) | 61.2% | 44 mg/L (≈ 160 µM) | 12.4 mm | 8.18 mm | 7.64 mm | 37.67 min | 14.9 mm | 46.45 min | 16 mm | 14.6 mm | 46 mg/L (≈ 167 µM) | 12.8 mm | 11.2 mm | 58.3 min | 41 mg/L (≈ 149 µM) | 10.2 mm | Time [21]: 42.54 min; zone of inhibition at 50 µg/mL [22]: 10.2 mm; Time [23]: 42.1 min; zone of inhibition at 100 µg/mL [24]: 17.3 mm; Time [25]: 40.13 min; zone of inhibition at 50 µg/mL [26]: 10.9 mm; zone of inhibition at 50 µg/mL [27]: 15.5 mm; zone of inhibition at 50 µg/mL [28]: 16.8 mm; zone of inhibition at 100 µg/mL [29]: 20.6 mm |
| CSc1nc(-c2cccc(O)c2O)c(C#N)c(=O)n1C | 24.4 mm | 13.9 mm | 17.1 mm | 53 mg/L (≈ 183 µM) | 44.1% | 48 mg/L (≈ 166 µM) | 10.4 mm | 7.28 mm | 7.67 mm | 50.1 min | 12.7 mm | 65.5 min | 15.8 mm | 8.4 mm | 41 mg/L (≈ 142 µM) | 9.48 mm | 8.7 mm | 65.29 min | 37 mg/L (≈ 128 µM) | 13 mm | Time [21]: 61.02 min; zone of inhibition at 50 µg/mL [22]: 8.12 mm; Time [23]: 58.04 min; zone of inhibition at 100 µg/mL [24]: 21 mm; Time [25]: 62.28 min; zone of inhibition at 50 µg/mL [26]: 8.78 mm; zone of inhibition at 50 µg/mL [27]: 10.6 mm; zone of inhibition at 50 µg/mL [28]: 10.8 mm; zone of inhibition at 100 µg/mL [29]: 13.6 mm |
| CCOC(=O)c1cnn(-c2nc(-c3ccc(N(C)C)cc3)c(C#N)c(=O)n2C)c1N | 20.9 mm | 13.7 mm | 18.3 mm | 115 mg/L (≈ 282 µM) | 20.4% | 98 mg/L (≈ 241 µM) | 14 mm | 11.1 mm | 8.29 mm | 42.87 min | 16.7 mm | 57.55 min | 14.8 mm | 10.2 mm | 111 mg/L (≈ 272 µM) | 10.4 mm | 10.1 mm | 49.79 min | 119 mg/L (≈ 292 µM) | 11.2 mm | Time [21]: 58.72 min; zone of inhibition at 50 µg/mL [22]: 11.9 mm; Time [23]: 41.45 min; zone of inhibition at 100 µg/mL [24]: 17.7 mm; Time [25]: 46.58 min; zone of inhibition at 50 µg/mL [26]: 10.2 mm; zone of inhibition at 50 µg/mL [27]: 13.5 mm; zone of inhibition at 50 µg/mL [28]: 12.2 mm; zone of inhibition at 100 µg/mL [29]: 16.5 mm |

— ChEMBL document CHEMBL1821590, “Novel dihydropyrimidines and its pyrazole derivatives: synthesis and pharmacological screening” (Eur J Med Chem, 2011)
